Test [1] deals with CCRF-CEM. Nature of the test: Cytotoxicity against taxol-resistant human CCRF-CEM cells after 72 hrs by XTT assay. Format: functional, cell-based. Put shortly:
(§1)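 CCRF-CEM leukemia cells and their taxol- or vinblastine-resistant sublines given compound for 72 h. XTT read-out: after phenazine methosulfate–XTT, 6 h at 37 °C, absorbance at 450 and 630 nm. IC50 from median-effect analysis of dose-effect data at six or seven concentrations.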

For test [2], the system named is CCRF-CEM. Put plainly: Selectivity ratio of IC50 for vinblastine-resistant human CCRF-CEM cells to IC50 for human CCRF-CEM cells. In kind it is functional.
Test [3] concerns CCRF-CEM. Put plainly: Cytotoxicity against vinblastine-resistant human CCRF-CEM cells after 72 hrs by XTT assay. Format: functional, cell-based. Summed up: as §1
Test [4] has as its system CCRF-CEM. Put plainly: Selectivity ratio of IC50 for taxol-resistant human CCRF-CEM cells to IC50 for human CCRF-CEM cells. In kind it is functional.
In test [5] the test system is CCRF-CEM. Nature of the test: Cytotoxicity against human CCRF-CEM cells after 72 hrs by XTT assay. Format: functional, cell-based. Put shortly: as §1
In test [6] the test system is HCT-116. Put plainly: Cytotoxicity against human HCT116 cells after 72 hrs by SRB assay. To be noted: HCT-116, 72 h. Format: functional, cell-based. Put shortly:
(§2)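 MX-1 breast and HCT-116 colon carcinoma cells exposed to compound for 72 h; growth measured by sulforhodamine B assay. IC50 from median-effect analysis of dose-effect data at six or seven concentrations.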

Test [7] concerns MX1. Put plainly: Cytotoxicity against human MX1 cells after 72 hrs by SRB assay. Format: functional, cell-based. The settings on record: MX1, 72 h. Summed up:
as §2

The nature of test [8]: Cytotoxicity against human CL1-0 cells after 72 hrs by alamar blue assay. Format: functional, cell-based. To be noted: CL1-0, 72 h. Summed up: (§3)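 H1299, PC3, CL1-0, CL1-5 and MCF-7 cells exposed to compound for 72 h. Alamar blue added, then 6 h at 37 °C; absorbance at 570 and 600 nm. IC50 from median-effect analysis of dose-effect data at six or seven concentrations.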

Test [9] is described as follows: Cytotoxicity against human CL1-5 cells after 72 hrs by alamar blue assay. Format: functional, cell-based. To be noted: CL1-5, 72 h. Put shortly: as §3
Test [10] deals with MCF7. Put plainly: Cytotoxicity against human MCF7 cells after 72 hrs by alamar blue assay. The settings on record: MCF7, 72 h. In kind it is functional, cell-based. Put shortly:
as §3

Test [11] relates to PC-3. Put plainly: Cytotoxicity against human PC3 cells after 72 hrs by alamar blue assay. In kind it is functional, cell-based. The settings on record: PC-3, 72 h. Put shortly:
as §3

Test [12] in a line: Cytotoxicity against human H1299 cells after 72 hrs by alamar blue assay. Format: functional, cell-based. To be noted: NCI-H1299, 72 h. Summed up:
as §3

Test [13] relates to Nucleic Acid. Put plainly: Binding affinity to Escherichia coli plasmid EGFP-N1 DNA at 1 to 10 uM after 22 hrs by alkaline agarose gel shift assay. Format: nucleic-acid assay. Put shortly:
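Purified pEGFP-N1 plasmid DNA (1500 ng) incubated with compound (1–20 µM) in 3 mM NaCl/1 mM sodium phosphate pH 7.4/1 mM EDTA for 2 h at 37 °C. Linearized with BamHI, ethanol-precipitated, denatured in 0.5 N NaOH-10 mM EDTA. Run on 0.8% alkaline agarose gel at 4 °C, 18 V for 22 h. Ethidium bromide stain; cross-linked double-stranded DNA scored against single-stranded DNA.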

The source made the active and inactive calls. The rule behind the calls is not given here.

For `Cl.O=C(Nc1ccc(OCCN2CCOCC2)cc1)Nc1ccc(N(CCCl)CCCl)cc1`, the IC50 was determined as 840 nM in test [1], 640 nM in [3] and 350 nM in test [5]. Besides, the “Ratio IC50” value in test [2] stood at 1.8; in test [4], 2.4.
On to `Cl.O=C(Nc1ccc(C(=O)NCCN2CCCC2)cc1)Nc1ccc(N(CCCl)CCCl)cc1`, for which the IC50 in [6] worked out at 360 nM; in test [1], 19700 nM; in test [3] it was 30800 nM; in [7], 2330 nM; in [5], 270 nM. Also, the “Ratio IC50” value is given as 112.5 in [2] and 71.8 in [4].
On to `O=C(Nc1ccc(N(CCCl)CCCl)cc1)Nc1cccc(OCCN2CCCCC2)c1`, for which the IC50 is 270 nM in test [6]; 570 nM in test [1]; 730 nM in test [3]; 190 nM in [7]; 2730 nM in [8]; 3250 nM in [9]. Further, the IC50 was 1820 nM in test [10], 1130 nM in test [11], 190 nM in test [5] and 1520 nM in test [12]. Besides, the “Ratio IC50” value in test [2] came out at 3.8; in test [4] it was 3.
Take `O=C(Nc1ccc(N(CCCl)CCCl)cc1)Nc1cccc(OCCN2CCCC2)c1`: the IC50 in [1] was 1200 nM; in test [3], 4200 nM; in [5], 350 nM. Also, the “Ratio IC50” value is recorded as 12.1 in test [2] and 3.5 in [4].
On to `CN(C)CCNC(=O)c1ccc(NC(=O)Nc2ccc(N(CCCl)CCCl)cc2)cc1.Cl`, for which the IC50 in [6] worked out at 390 nM; in test [1] it was 4800 nM; in [3], 6740 nM; in test [7], 1090 nM; in test [5], 230 nM. For the same molecule, the “Ratio IC50” value was 29.6 in test [2] and 21.1 in [4].
Turning to `CC(=O)O[C@H]1C(=O)[C@@]2(C)[C@H]([C@H](OC(=O)c3ccccc3)[C@]3(O)C[C@H](OC(=O)[C@H](O)[C@@H](NC(=O)c4ccccc4)c4ccccc4)C(C)=C1C3(C)C)[C@]1(OC(C)=O)CO[C@@H]1C[C@@H]2O` [PACLITAXEL], the figures for the “Ratio IC50” value in [2] and in test [4] were 980 and 330, respectively. This molecule displayed an IC50 in [5] of 3 nM.
In the case of `Cl.O=C(Nc1ccc(OCCN2CCCCC2)cc1)Nc1ccc(N(CCCl)CCCl)cc1`, the IC50 in test [6] was found to be 270 nM; in test [1], 500 nM; in test [3], 720 nM; in test [7], 150 nM; in test [8] it was 2870 nM; in test [9], 4750 nM. The IC50 stood at 1240 nM in test [10], 930 nM in test [11], 120 nM in test [5] and 1840 nM in test [12]. Moreover, the figures for the “Ratio IC50” value in test [2] and in [4] were 7.47 and 4.02, respectively. The outcome in test [13] was Active.
For `CN(C)CCOc1cccc(NC(=O)Nc2ccc(N(CCCl)CCCl)cc2)c1`, the IC50 in test [1] worked out at 810 nM; in [3], 1480 nM; in test [5], 1320 nM. Moreover, the “Ratio IC50” value in test [2] came to 1.1; in test [4], 0.6.
Regarding `Cl.O=C(Nc1ccc(C(=O)N2CCC(N3CCCCC3)CC2)cc1)Nc1ccc(N(CCCl)CCCl)cc1`, the IC50 is 640 nM in test [6]; 20500 nM in test [1]; 32200 nM in test [3]; 3640 nM in test [7]; 15800 nM in test [8]; 8510 nM in test [9]. For the same molecule, the IC50 stood at 1540 nM in test [10], 1910 nM in [11], 220 nM in test [5] and 9630 nM in [12]. Moreover, the “Ratio IC50” value in test [2] is recorded as 143.7; in test [4] it was 91.4.
In the case of `Cl.O=C(Nc1ccc(C(=O)NCCN2CCOCC2)cc1)Nc1ccc(N(CCCl)CCCl)cc1`, the IC50 came out at 2740 nM in test [6]; 19800 nM in [1]; 29800 nM in test [3]; 3390 nM in [7]; 730 nM in test [5]. The “Ratio IC50” value is 16.8 in test [2] and 27.1 in test [4].
As for `CN(C)CCCNC(=O)c1ccc(NC(=O)Nc2ccc(N(CCCl)CCCl)cc2)cc1.Cl`, the IC50 was 4540 nM in test [6]; 20400 nM in test [1]; 32800 nM in test [3]; 1110 nM in [7]; 16200 nM in test [8]; 9790 nM in test [9]. Besides, the IC50 was 5170 nM in [10], 5250 nM in [11], 260 nM in test [5] and 12700 nM in test [12]. The “Ratio IC50” value in [2] came to 124.8; in test [4] it was 77.5.
As to `CN(C)CCOc1ccc(NC(=O)Nc2ccc(N(CCCl)CCCl)cc2)cc1.Cl`, the IC50 was 270 nM in test [6]; 1500 nM in test [1]; 1190 nM in test [3]; 280 nM in [7]; 4070 nM in test [8]; 3010 nM in test [9]. Further, the IC50 in test [10] came to 1250 nM; in test [11] it was 1670 nM; in test [5] it was 100 nM; in [12], 4380 nM. The “Ratio IC50” value is recorded as 6.02 in test [2] and 7.6 in [4].
Turning to `Cl.O=C(Nc1ccc(N(CCCl)CCCl)cc1)Nc1cccc(C(=O)N2CCC(N3CCCCC3)CC2)c1`, the IC50 in [6] was 810 nM; in test [1], 12200 nM; in test [3], 20000 nM; in [7] it was 2240 nM; in test [8], 6230 nM; in test [9], 8090 nM. The IC50 amounted to 3090 nM in [10], 3190 nM in [11], 280 nM in [5] and 11500 nM in test [12]. In addition, the “Ratio IC50” value in [2] is recorded as 71.6; in [4], 43.5.
With `Cl.O=C(Nc1ccc(N(CCCl)CCCl)cc1)Nc1cccc(C(=O)NCCN2CCCC2)c1`, the IC50 in test [6] stood at 470 nM; in test [1], 25200 nM; in [3], 36600 nM; in test [7] it was 2170 nM; in test [5], 340 nM. The “Ratio IC50” value turned out to be 106.9 in [2] and 73.7 in [4].
As to `Cl.O=C(Nc1ccc(N(CCCl)CCCl)cc1)Nc1cccc(C(=O)NCCN2CCOCC2)c1`, the IC50 came to 1210 nM in test [6]; 8160 nM in [1]; 16300 nM in [3]; 1450 nM in test [7]; 580 nM in test [5]. In addition, the “Ratio IC50” value was determined as 28.1 in test [2] and 14.1 in test [4].
For `CN(C)CCCNC(=O)c1cccc(NC(=O)Nc2ccc(N(CCCl)CCCl)cc2)c1.Cl`, the IC50 in [6] came to 850 nM; in test [1], 21200 nM; in test [3], 44000 nM; in [7] it was 2330 nM; in test [5], 290 nM. Moreover, the entries for the “Ratio IC50” value in test [2] and in [4] were 151.8 and 9.4, respectively.
Regarding `CN(C)CCCOc1cccc(NC(=O)Nc2ccc(N(CCCl)CCCl)cc2)c1`, the figures for the IC50 in test [1], in [3] and in test [5] were 2050 nM, 2370 nM and 320 nM, respectively. Also, the “Ratio IC50” value in [2] was 7.4; in test [4], 6.4.
Taken in the same sequence, the figures for `O=C(Nc1ccc(N(CCCl)CCCl)cc1)Nc1cccc(OCCN2CCOCC2)c1` were 730 nM, 1130 nM, 410 nM, 2.8 and 1.8.
For `CC[C@]1(O)C[C@@H]2CN(CCc3c([nH]c4ccccc34)[C@@](C(=O)OC)(c3cc4c(cc3OC)N(C)[C@H]3[C@@](O)(C(=O)OC)[C@H](OC(C)=O)[C@]5(CC)C=CCN6CC[C@]43[C@@H]65)C2)C1` [VINBLASTINE], the IC50 is 80 nM in test [1] and 0.7 nM in test [5]. Besides, the figures for the “Ratio IC50” value in test [2] and in [4] were 679.5 and 106.2, respectively.
Take `Cl.O=C(Nc1ccc(OCCN2CCCC2)cc1)Nc1ccc(N(CCCl)CCCl)cc1`: the IC50 worked out at 700 nM in test [6]; 1570 nM in test [1]; 2050 nM in test [3]; 490 nM in [7]; 3010 nM in test [8]; 5920 nM in test [9]. The IC50 amounted to 1840 nM in test [10], 1780 nM in test [11], 140 nM in test [5] and 2250 nM in [12]. Also, the “Ratio IC50” value came out at 15 in [2] and 11.5 in test [4].
For the molecule `Cl.O=C(Nc1ccc(C(=O)NCCN2CCCCC2)cc1)Nc1ccc(N(CCCl)CCCl)cc1`, the IC50 was 910 nM in test [6]; 15000 nM in test [1]; 24300 nM in test [3]; 4400 nM in test [7]; 360 nM in [5]. Further, the “Ratio IC50” value in [2] was found to be 67.8; in test [4], 41.8.

For the origin of these results see ChEMBL document CHEMBL1641520, “Design, synthesis, and biological evaluation of novel water-soluble N-mustards as potential anticancer agents” (Bioorg Med Chem, 2011).
